In ChEMBL document CHEMBL1649208, “High-throughput screening identifies three inhibitor classes of the telomere resolvase from the lyme disease spirochete” (Antimicrob Agents Chemother, 2009):

Tests used:
Telomere resolvase ResT = biological target: T1, Telomere resolvase ResT (Borrelia burgdorferi (strain ATCC 35210 / B31 / CIP 102532 / DSM4680), UniProt O50979); assay: Inhibition of Borrelia burgdorferi telomere resolvase by gel-based telomere resolution assay; design: species or system Borreliella burgdorferi
T1 sequence (O50979 whole entry): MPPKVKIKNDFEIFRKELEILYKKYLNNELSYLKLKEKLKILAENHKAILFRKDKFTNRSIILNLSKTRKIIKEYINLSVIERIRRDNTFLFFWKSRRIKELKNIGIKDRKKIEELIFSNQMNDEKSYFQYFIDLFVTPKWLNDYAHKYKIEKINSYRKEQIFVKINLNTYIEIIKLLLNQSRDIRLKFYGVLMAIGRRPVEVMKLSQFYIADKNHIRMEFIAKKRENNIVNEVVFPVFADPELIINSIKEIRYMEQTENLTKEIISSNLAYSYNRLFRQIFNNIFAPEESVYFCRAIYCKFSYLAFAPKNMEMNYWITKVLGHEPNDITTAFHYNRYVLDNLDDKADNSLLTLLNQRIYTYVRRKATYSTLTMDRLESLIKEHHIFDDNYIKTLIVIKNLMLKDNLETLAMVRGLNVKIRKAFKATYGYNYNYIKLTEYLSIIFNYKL

[1] = biological target: T2, Telomere resolvase ResT (Borrelia burgdorferi (strain ATCC 35210 / B31 / CIP 102532 / DSM4680)) (UniProt O50979); assay: Inhibition of Borrelia burgdorferi telomere resolvase assessed as DNA cleavage at 10 uM; conditions: Borreliella burgdorferi
T2 sequence (whole entry): T1 sequence (O50979 whole entry)

[2] = biological target: T2, Telomere resolvase ResT (Borrelia burgdorferi (strain ATCC 35210 / B31 / CIP 102532 / DSM4680)); assay: Inhibition of Borrelia burgdorferi telomere resolvase assessed as inhibition of telomere resolution at 10 uM; conditions: Borreliella burgdorferi
[3] = biological target: T2, Telomere resolvase ResT (Borrelia burgdorferi (strain ATCC 35210 / B31 / CIP 102532 / DSM4680)); assay: Inhibition of Borrelia burgdorferi telomere resolvase 164-449 sequence assessed as inhibition of DNA binding activity at 10 uM by electrophoretic mobility shift assay; conditions: Borreliella burgdorferi
[4] = biological target: T2, Telomere resolvase ResT (Borrelia burgdorferi (strain ATCC 35210 / B31 / CIP 102532 / DSM4680)); assay: Inhibition of Borrelia burgdorferi telomere resolvase assessed as reduction in DNA cleavage at 10 uM; conditions: Borreliella burgdorferi
Method in brief: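 Cleavage-step assay with 5′-bridging phosphorothiolate oligonucleotide substrate (OGCB116+OGCB117), 5.4 nM, 32P-labeled. Recombinant ResT at 165 nM, 10% DMSO final, 25 mM Tris-HCl pH 8.5, 100 mM NaCl, 1 mM EDTA, 25% glycerol. 30 min at 30°C, stopped with 0.1% SDS. Covalent protein–DNA complex resolved on 5% SDS-polyacrylamide gel, phosphorimager. Expressed relative to ResT+DMSO control.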

Question: Which results are given for `O=C(O)c1ccc(-c2nc(-c3ccc(-c4ccccc4)cc3)c(-c3ccc(-c4ccccc4)cc3)[nH]2)cc1`?
Answer: IC50 (Telomere resolvase ResT): 9.52 µM; % cleavage relative to control [1]: 43%; inhibition [2]: ≥ 70%; % binding relative to control [3]: 33%

Question: How did the IC50 (Telomere resolvase ResT) turn out when `C[C@H](CCC(=O)O)[C@H]1CC[C@H]2[C@@H]3CC[C@@H]4CCCC[C@]4(C)[C@H]3CC[C@@]12C` was run?
Answer: The IC50 was 1.96 µM.

Question: And the % cleavage relative to control [1]?
Answer: Its % cleavage relative to control is 79%.

Question: What about the inhibition [2] of the same molecule?
Answer: Its inhibition is at least 70%.

Question: What about the % binding relative to control [3] of the same molecule?
Answer: Its % binding relative to control is 14%.

Question: Which IC50 (Telomere resolvase ResT) does the source give for `O=C(O)c1ccc2c3c(cccc13)C(=O)N(c1ccc(-c3nc4ccc(N5C(=O)c6cccc7c(C(=O)O)ccc(c67)C5=O)cc4[nH]3)cc1)C2=O` here?
Answer: Its IC50 is 3.16 µM.

Question: And the % cleavage relative to control [1]?
Answer: Its % cleavage relative to control is 65%.

Question: And the inhibition [2]?
Answer: Its inhibition is at least 70%.

Question: And the % binding relative to control [3]?
Answer: Its % binding relative to control is 16%.

Question: For `O=C(O)CCCCCCCCCCCCC1C=CCC1` (centres undefined), which IC50 (Telomere resolvase ResT) is on record?
Answer: The IC50 was 2.62 µM.

Question: What about the % cleavage relative to control [1] of the same molecule?
Answer: The % cleavage relative to control was 75%.

Question: And the inhibition [2]?
Answer: Its inhibition is at least 70%.

Question: What about the % binding relative to control [3] of the same molecule?
Answer: Its % binding relative to control is 5%.

Question: Which results are given for `COc1cc(O)c2c(c1)oc(=O)c1c3cc(O)c(O)cc3oc21` [WEDELOLACTONE]?
Answer: IC50 (Telomere resolvase ResT): 8.67 µM; inhibition [4]: 6%; inhibition [2]: ≥ 70%
